# Experimental data: ChEMBL document CHEMBL1157103, “Structure and anti-TB activity of trachylobanes from the liverwort Jungermannia exsertifolia ssp. cordifolia” (2010)
# Tested on: Mycobacterium tuberculosis
# Assay: Antituberculosis activity against Mycobacterium tuberculosis H37Rv ATCC 27294 after 7 to 10 days by microplate alamar blue assay
# Type: functional
# In short: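 Microdilution in 96-well format. Test materials were incubated with virulent M. tuberculosis H37Rv for 7–10 days at 0.1 to 128 μg/mL. Growth was read fluorometrically with Alamar Blue. MIC90 and percent inhibition were calculated against a 1:10 dilution of the inoculum. Rifampin served as the positive control and DMSO as the negative control.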
row,SMILES,MIC90 [µM]
1,CC(=O)O[C@@H]1CC[C@@]2(C)[C@@H]3C[C@@H]4[C@H]5C[C@@]3(CC[C@@H]2[C@@]1(C)C=O)C[C@@]45C,> 371
2,CC(=O)OC[C@]1(C)[C@H]2CC[C@@]34C[C@@H]5[C@@H](C[C@H]3[C@]2(C)CC[C@H]1O)[C@]5(C)C4,> 370
3,CC1(C)[C@H](O)CC[C@]2(C)[C@@H]1CC[C@@]13C[C@@H]4[C@@H](C[C@H]12)[C@]4(C(=O)O)C3,> 402
4,CC(=O)OC[C@@]1(C(=O)O)[C@H](OC(C)=O)CC[C@@]2(C)[C@@H]3C[C@@H]4[C@H]5C[C@@]3(CC[C@@H]21)C[C@@]45C,> 306
5,CC(=O)O[C@@H]1CC[C@]2(C)[C@H](CC[C@@]34C[C@@H]5[C@@H](C[C@H]32)[C@]5(C)C4)[C@@]1(C)CO,> 370
6,CC(=O)O[C@@H]1CC[C@]2(C)[C@H](CC[C@@]34C[C@@H]5[C@@H](C[C@H]32)[C@]5(C)C4)C1(C)C,337
7,CC1(C)CCC[C@]2(C)[C@@H]1CC[C@@]13C[C@@H]4[C@@H](C[C@H]12)[C@]4(C=O)C3,85
8,CC1(C)CCC[C@]2(C)[C@@H]1CC[C@@]13C[C@@H]4[C@@H](C[C@H]12)[C@]4(CO)C3,446
9,CC(=O)O[C@@H]1CC[C@@]2(C)[C@@H]3C[C@@H]4[C@H]5C[C@@]3(CC[C@@H]2[C@]1(C)C=O)C[C@@]45C,> 371
10,CC(=O)O[C@@H]1CC[C@]2(C)[C@H](CC[C@@]34C[C@@H]5[C@@H](C[C@H]32)[C@]5(C)C4)[C@]1(C)CO,171
11,CC1(C)[C@H](O)CC[C@]2(C)[C@@H]1CC[C@@]13C[C@@H]4[C@@H](C[C@H]12)[C@]4(C)C3,212
12,CC1(C)C(=O)CC[C@@]2(C)[C@@H]3C[C@@H]4[C@@H]5C[C@@]3(CC[C@@H]12)C[C@@]45C,173
13,CO[C@H]1/C=C/O[C@@]2(C)Oc3c(C)c(O)c4c(O)c(c(/C=N/N5CCN(C)CC5)c(O)c4c3C2=O)NC(=O)/C(C)=C\C=C\[C@H](C)[C@H](O)[C@@H](C)[C@@H](O)[C@@H](C)[C@H](OC(C)=O)[C@@H]1C [RIFAMPIN],< 0.15
